The source made the active and inactive calls. The rule behind the calls is not given here.
Key:
[1] = target: T1, 2-Hydroxyacid oxidase 1 (Homo sapiens) (UniProt Q9UJM8); experiment: (§1) Inhibition of N-terminal His-tagged human recombinant glycolate oxidase expressed in Escherichia coli BL21 (DE3) cells using glycolate as substrate at 20 uM preincubated for 5 mins followed by substrate addition and measured after 1 min in the presence of DCHBS by horseradish peroxidase coupled colorimetric method relative to control; settings: time 6.0 min
T1 sequence (whole entry): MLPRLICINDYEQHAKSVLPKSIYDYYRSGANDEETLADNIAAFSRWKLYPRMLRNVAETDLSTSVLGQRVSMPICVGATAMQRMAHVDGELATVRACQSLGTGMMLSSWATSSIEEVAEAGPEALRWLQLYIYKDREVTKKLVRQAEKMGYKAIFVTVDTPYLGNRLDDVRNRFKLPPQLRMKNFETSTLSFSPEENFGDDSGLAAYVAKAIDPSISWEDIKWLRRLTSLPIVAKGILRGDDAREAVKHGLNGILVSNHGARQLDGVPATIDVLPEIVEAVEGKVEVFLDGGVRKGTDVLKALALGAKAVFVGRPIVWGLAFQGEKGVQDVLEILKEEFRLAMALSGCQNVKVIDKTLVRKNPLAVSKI

[2] = target: T2, 2-Hydroxyacid oxidase 1 (Mus musculus) (UniProt Q9WU19); experiment: as §1, with “mouse” for “human”; settings: time 6.0 min
T2 sequence (whole entry): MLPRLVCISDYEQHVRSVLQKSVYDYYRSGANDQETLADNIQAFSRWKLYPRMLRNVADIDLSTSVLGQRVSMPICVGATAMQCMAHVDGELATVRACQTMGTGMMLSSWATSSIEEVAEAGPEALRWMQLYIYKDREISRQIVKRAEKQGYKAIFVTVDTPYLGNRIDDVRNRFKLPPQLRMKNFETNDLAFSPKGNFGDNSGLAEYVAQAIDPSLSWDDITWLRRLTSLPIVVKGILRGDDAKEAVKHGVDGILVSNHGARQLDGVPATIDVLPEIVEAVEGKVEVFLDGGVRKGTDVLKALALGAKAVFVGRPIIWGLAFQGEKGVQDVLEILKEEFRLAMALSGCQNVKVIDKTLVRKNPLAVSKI

[3] = target: T3, L-lactate dehydrogenase A chain (Homo sapiens, UniProt P00338); experiment: Inhibition of human recombinant LDHA using pyruvate as substrate preincubated for 10 mins followed by substrate addition and measured every 60 sec for 10 mins in the presence of NADH by fluorescence assay
2-Hydroxyacid oxidase 1 [4] = target: T4, 2-Hydroxyacid oxidase 1 (Homo sapiens, UniProt Q9UJM8); experiment: Inhibition of N-terminal His-tagged human recombinant glycolate oxidase expressed in Escherichia coli BL21 (DE3) cells using glycolate as substrate preincubated for 10 mins followed by substrate addition and measured after 10 mins by Amplex red and horseradish peroxidase based fluorescence assay
T4 sequence (Q9UJM8 whole entry): T1 sequence (whole entry)

2-Hydroxyacid oxidase 1 [5] = target: T5, 2-Hydroxyacid oxidase 1 (Mus musculus, UniProt Q9WU19); experiment: Inhibition of N-terminal His-tagged mouse recombinant glycolate oxidase expressed in Escherichia coli BL21 (DE3) cells using glycolate as substrate preincubated for 10 mins followed by substrate addition and measured after 10 mins by Amplex red and horseradish peroxidase based fluorescence assay
T5 sequence (Q9WU19 whole entry): T2 sequence (whole entry)

[6] = target: T6, L-lactate dehydrogenase B chain (Homo sapiens, UniProt P07195); experiment: Inhibition of human recombinant LDHB using pyruvate as substrate preincubated for 10 mins followed by substrate addition and measured every 60 sec for 10 mins in the presence of NADH by fluorescence assay
T6 sequence (P07195 whole entry): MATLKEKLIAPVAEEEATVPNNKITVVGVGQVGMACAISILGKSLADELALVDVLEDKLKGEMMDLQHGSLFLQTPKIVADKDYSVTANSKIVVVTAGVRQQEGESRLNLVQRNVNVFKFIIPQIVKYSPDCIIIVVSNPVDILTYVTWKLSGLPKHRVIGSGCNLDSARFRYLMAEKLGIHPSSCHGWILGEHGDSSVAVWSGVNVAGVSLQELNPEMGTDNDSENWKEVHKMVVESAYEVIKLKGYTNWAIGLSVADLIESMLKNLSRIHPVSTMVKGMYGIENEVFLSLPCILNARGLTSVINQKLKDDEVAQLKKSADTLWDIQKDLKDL

Hepatocyte [7] = experiment: Inhibition of GO/LDHA in hyperoxaluric-primary hepatocyte isolated from Agxt1 knockdown PH1 C57BL/6 mouse assessed as relative oxalate output at 10 uM measured at 24 hrs in the presence of glycolate relative to control; type: cell-based
Outline: (§2)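 Agxt1-/- mouse primary hepatocytes cultured with 5 mM glycolate, inhibitor at 10 μM; extracellular oxalate measured by colorimetric kit 24 and 48 h after inhibitor addition; relative oxalate = oxalate with inhibitor over oxalate without inhibitor; negative values mean below detection limit; mean of three/four replicates ± SD.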

Hepatocyte [8] = experiment: Inhibition of GO/LDHA in hyperoxaluric-primary hepatocyte isolated from Agxt1 knockdown PH1 C57BL/6 mouse assessed as relative oxalate output at 10 uM measured at 48 hrs in the presence of glycolate relative to control; type: cell-based; outline: as §2
Hepatocyte [9] = experiment: Inhibition of GO/LDHA in hyperoxaluric-primary hepatocyte isolated from Grhpr-knockdown PH2 C57BL/6 mouse assessed as relative oxalate output at 10 uM measured at 24 hrs in the presence of glycolate relative to control; type: cell-based
Outline: (§3)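 Grhpr-/- mouse primary hepatocytes cultured with 10 mM glycolate, inhibitor at 10 μM; extracellular oxalate determined colorimetrically at 24 and 48 h post-treatment, expressed relative to untreated medium (RO); negative RO means below detection limit; three/four replicates, mean ± SD.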

Hepatocyte [10] = experiment: Inhibition of GO/LDHA in hyperoxaluric-primary hepatocyte isolated from Grhpr-knockdown PH2 C57BL/6 mouse assessed as relative oxalate output at 10 uM measured at 48 hrs in the presence of glycolate relative to control; type: cell-based; outline: as §3
Hepatocyte [11] = experiment: Inhibition of GO/LDHA in hyperoxaluric-primary hepatocyte isolated from Hoga1-knockdown PH3 C57BL/6 mouse assessed as relative oxalate output at 10 uM measured at 24 hrs in the presence of hydroxyproline relative to control; type: cell-based
Outline: (§4)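 Hoga1-/- mouse primary hepatocytes challenged with 10 mM hydroxyproline, inhibitor 10 μM; extracellular oxalate measured by colorimetric kit 24 and 48 h after dosing, given as ratio to oxalate without inhibitor; negative values are below detection limit; mean of three/four replicates ± SD.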

Hepatocyte [12] = experiment: Inhibition of GO/LDHA in hyperoxaluric-primary hepatocyte isolated from Hoga1-knockdown PH3 C57BL/6 mouse assessed as relative oxalate output at 10 uM measured at 48 hrs in the presence of hydroxyproline relative to control; type: cell-based; outline: as §4
Hepatocyte [13] = experiment: Cytotoxicity against hyperoxaluric-primary hepatocyte isolated from Hoga1-knockdown PH3 C57BL/6 mouse assessed as cell death at 10 uM by MTS assay; type: toxicity, cell-based; settings: hepatocytes, Hoga1-knockdown PH3, 10 µM
Outline: (§5)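 Primary hepatocytes from Agxt1-/- (PH1, 5 mM glycolate), Grhpr-/- (PH2, 10 mM glycolate) or Hoga1-/- (PH3, 10 mM hydroxyproline) mice, incubated with inhibitor at 10 μM; viability followed through the oxalate assay by MTS tetrazolium method.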

Hepatocyte [14] = experiment: Cytotoxicity against hyperoxaluric-primary hepatocyte isolated from Grhpr-knockdown PH2 C57BL/6 mouse assessed as cell death at 10 uM by MTS assay; type: toxicity, cell-based; settings: hepatocytes, Grhpr-knockdown PH2 (primary hyperoxaluria type 2); outline: as §5
Hepatocyte [15] = experiment: Cytotoxicity against hyperoxaluric-primary hepatocyte isolated from Agxt1-knockdown PH1 C57BL/6 mouse assessed as cell death at 10 uM by MTS assay; type: toxicity, cell-based; settings: hepatocytes, Agxt1-knockdown PH1, 10 µM; outline: as §5
Hepatocyte [16] = experiment: Inhibition of GO/LDHA in hyperoxaluric-primary hepatocyte isolated from Agxt1 knockdown PH1 C57BL/6 mouse assessed as reduction in extracellular oxalate concentration at 10 uM measured at 48 hrs in the presence of glycolate relative to control; type: cell-based; set-up: scale not given: the % may be the effect or the level left; outline: as §2
[17] = Inhibition of GO/LDHA in hyperoxaluric-primary hepatocyte isolated from Agxt1 knockdown PH1 C57BL/6 mouse measured at 24 hrs in the presence of 5 mM glycolate; type: cell-based
Outline: (§6)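 Agxt1-/- hepatocytes with 5 mM glycolate; eight inhibitor concentrations per replicate; extracellular oxalate measured colorimetrically at 24 or 48 h; EC50 as mean of three/four replicates ± SD.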

[18] = Inhibition of GO/LDHA in hyperoxaluric-primary hepatocyte isolated from Agxt1 knockdown PH1 C57BL/6 mouse measured at 48 hrs in the presence of 5 mM glycolate; type: cell-based; outline: as §6
HEK293 = experiment: Cytotoxicity against HEK293 cells assessed as reduction in cell viability upto 50 uM measured after 48 hrs by MTT assay; type: toxicity, cell-based; settings: human, hek293, 48 h
2-Hydroxyacid oxidase 1 [19] = target: T4, 2-Hydroxyacid oxidase 1; experiment: (§7) Non-competitive mixed inhibition of N-terminal His-tagged human recombinant glycolate oxidase expressed in Escherichia coli BL21 (DE3) cells assessed as inhibition constant using varying concentration of glycolate as substrate measured every 60 sec for 15 mins by Amplex red and horseradish peroxidase based fluorescence assay
2-Hydroxyacid oxidase 1 [20] = target: T5, 2-Hydroxyacid oxidase 1; experiment: as §7, with “mouse” for “human”
[21] = target: T3, L-lactate dehydrogenase A chain; experiment: Non-competitive inhibition of human recombinant LDHA assessed as inhibition constant using varying concentration of pyruvate as substrate preincubated for 10 mins followed by substrate addition and measured every 60 sec for 10 mins in the presence of NADH by fluorescence assay
[22] = target: T6, L-lactate dehydrogenase B chain; experiment: Non-competitive inhibition of human recombinant LDHB assessed as inhibition constant using varying concentration of pyruvate as substrate preincubated for 10 mins followed by substrate addition and measured every 60 sec for 10 mins in the presence of NADH by fluorescence assay
[23] = target: T2, 2-Hydroxyacid oxidase 1 (Mus musculus); experiment: Non-competitive mixed inhibition of N-terminal His-tagged mouse recombinant glycolate oxidase expressed in Escherichia coli BL21 (DE3) cells assessed as decrease in Vmax with increase in apparent Km using glycolate as substrate upto 60 microM
[24] = Inhibition of GO/LDHA in hyperoxaluric-primary hepatocyte isolated from Grhpr-knockdown PH2 C57BL/6 mouse measured at 24 hrs in the presence of 10 mM glycolate; type: cell-based
Outline: (§8)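 Grhpr-/- hepatocytes with 10 mM glycolate; eight inhibitor concentrations per replicate; colorimetric extracellular oxalate at 24 or 48 h; EC50 as mean of three/four replicates ± SD.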

[25] = Inhibition of GO/LDHA in hyperoxaluric-primary hepatocyte isolated from Grhpr-knockdown PH2 C57BL/6 mouse measured at 48 hrs in the presence of 10 mM glycolate; type: cell-based; outline: as §8

SMILES	inhibition [1]	inhibition [2]	IC50 [3]	IC50 (2-Hydroxyacid oxidase 1 [5])	IC50 [6]	Activity (Hepatocyte [13])	Activity (Hepatocyte [14])	Activity (Hepatocyte [15])	Activity (Hepatocyte [16])	EC50 [17]	EC50 [18]	Activity (HEK293)	also measured
O=C(O)c1cc(-c2ccc(CNCc3ccc([N+](=O)[O-])cc3)o2)ccc1O	< 50%	< 50%	8 µM										
N.O=C(O)c1cc(-c2ccc(CNc3ccc([N+](=O)[O-])cc3)o2)ccc1O			1.5 µM	5.4 µM	5.9 µM	Non-Toxic	Non-Toxic	Non-Toxic	50%	0.6 µM	1.6 µM	Non-Toxic	IC50 (2-Hydroxyacid oxidase 1 [4]): 10.3 µM; fold change (FC) (Hepatocyte [7]): 0.04; fold change (FC) (Hepatocyte [8]): 0.5; fold change (FC) (Hepatocyte [9]): 0.6; fold change (FC) (Hepatocyte [10]): 0.88; fold change (FC) (Hepatocyte [11]): 0.18; fold change (FC) (Hepatocyte [12]): 0.1
O=C(O)c1cc(-c2ccc(CN3CCCCC3)o2)ccc1O	< 50%	< 50%											
O=C(O)c1cc(-c2ccc(CNCc3cccnc3)o2)ccc1O	< 50%	< 50%											
O=Cc1ccc(-c2ccc(O)c(C(=O)O)c2)o1				14.4 µM	29 µM	Non-Toxic	Non-Toxic	Non-Toxic	60%	3.5 µM	8.4 µM	Non-Toxic	Ki (2-Hydroxyacid oxidase 1 [19]): 18.2 µM; Ki (2-Hydroxyacid oxidase 1 [20]): 7.9 µM; Ki [21]: 1.4 µM; Ki [22]: 12.9 µM; inhibition [23]: Active; EC50 [24]: 1.8 µM; EC50 [25]: 1.9 µM
COc1cccc2c1C(=O)c1c(O)c3c(c(O)c1C2=O)C[C@@](O)(C(=O)CO)C[C@@H]3O[C@H]1C[C@H](N)[C@H](O)[C@H](C)O1 [DOXORUBICIN]												Non-Toxic	
